Assay outcomes from PubChem.
IEC-6 cytotox: kills IEC-6 intestinal cells in KLF5 counter-screen | IEC-6 cytotoxicity, luminescence viability | inhibition, % at 5 µM | 290,000 tested, 0.78% active | AID 1825; in the data active means inhibition above about 22%;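 further: 0% = plate median of test compound wells and 100% = cytotoxic reference compound wells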
MT stabilize HCS: microtubule stabilizers in HeLa cells. HeLa tubulin immunostaining HCS, 24 h; share of cells brighter than vehicle mean+2SD. % tubulin-high responders, % at 10 µM. 200,000 tested, 0.83% active;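 active means plate Z-score above 3 for both tubulin-high and condensed-nucleus cell shares, with cell loss under 80%, at 10 µM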;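 further: anti alpha tubulin signal scored within the nucleus-defined area of each cell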
KLF5 inh: kruppel-like factor 5 inhibition. DLD-1 KLF5 promoter-luciferase reporter, luminescence. inhibition, % at 5 µM. 290,000 tested, 0.23% active. AID 1700;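 active means inhibition above a per-plate limit of that plate's mean compound inhibition plus 3 SD, cut at about 60% in these data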;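 further: 0% = DMSO wells and 100% = LY294002 at 200 µM; higher means less KLF5 promoter-driven luciferase light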
Ba/F3 V617F tox: loss of viability in JAK2V617F-driven Ba/F3 cells; inhibition, % at 5.6 µM; 220,000 tested, 1.1% active; AID 1446; Ba/F3 EpoR-JAK2V617F viability, ATP luminescence;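 active means inhibition above the campaign mean plus 3 SD over all tested compounds, cut at about 24% in these data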;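 further: cytokine-independent growth of Ba/F3 cells driven by EpoR plus mutant JAK2; 0% = DMSO-treated cells and 100% = JAK inhibitor I control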
bCat nuc transl: modulators of beta-catenin nuclear translocation. HeLa beta-catenin nuclear translocation, immunofluorescence imaging. nuclear translocation activity, % at 5 µM. 190,000 tested, 0.3% active;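 active means nuclear translocation activity above 50% at 5 µM, with a well cell count of 50 or more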;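 further: per-cell ratio of nuclear to cytoplasmic median beta-catenin stain intensity; plate controls were DMSO negative control for no effect and GSK-3 inhibitor IX positive control for full effect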
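Signal – beta-catenin immunofluorescence imaging with DAPI · Test system – human HeLa cell line · Dosing – 5 µM primary single dose, 0.1% DMSO, 0.02–20 µM confirmation series · Measure – % activation, nuclear-to-cytoplasmic median beta-catenin signal ratio per cell · Incubation – 24 h compound exposure at 37°C, 5% CO2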
BaF3 tox: counter-screen for JAK2V617F inhibitors: parental Ba/F3 viability inhibitors; CellTiter-Glo ATP luminescence; inhibition, % at 5.6 µM; 220,000 tested, 1.1% active;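 active means inhibition above a per-campaign cutoff, the mean inhibition of all tested compounds plus 3 SD, cut at about 27% in these data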;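 further: 0% = DMSO wells and 100% = JAK Inhibitor I control wells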
Numbers without * were called inactive; / = not tested or not shown. Compounds with a hit are over-represented: about 2.1% of the library has one in this group of screens.

SMILES	IEC-6 cytotox	MT stabilize HCS	KLF5 inh	Ba/F3 V617F tox	bCat nuc transl	BaF3 tox
CN(CCC1CCOCC1)C(=O)CC1C(=O)NCCN1Cc1c(F)cccc1Cl (centres undefined)	4	/	-18	/	/	/
O=C(Nc1ccccc1)OC1CC2CC1C1CCCC21 (centres undefined)	-1	3	-60	1	-5	10
Cc1ccc(S(=O)(=O)NCc2ccncc2)c(C)c1C	19	2	26	55*	0	84*
Cn1c(N)nc2nc(CCc3ccccc3)c(=O)[nH]c2c1=O	2	/	-11	/	/	/
C[n+]1ccccc1N1CCN(c2ccccc2Cl)CC1	-5	2	-10	56*	0	62*
Cc1cc(NC(=O)CSc2nnc(-c3ccccc3)c(-c3ccccc3)n2)no1	-4	22*	-3	-2	2	3
CN(Cc1nc(-c2cccs2)no1)CC(O)c1ccccc1 (centres undefined)	1	3	-30	-2	0	7
Nc1nc(Nc2ccc(Cl)cc2)nc2ccccc12	17	2	32	6	/	4
CCOC(=O)C1=C(C)NC(=S)NC1c1ccsc1 (centres undefined)	3	3	-20	3	1	7
CN1CCN(C(c2ccc(C(F)(F)F)cc2)c2ccc3cccnc3c2O)CC1 (centres undefined)	2	/	48	/	/	/
CCOc1ccc(-c2cc(C(=O)N3CCN(c4ccccn4)CC3)c3ccccc3n2)cc1	1	24*	-31	-4	/	6
COc1ccc2nc(NCc3ccccc3)[nH]c2c1	5	43*	-43	1	12	6
CCOC(=O)C1CCCN(S(=O)(=O)c2c(C(=O)N3CCCCC3)c(C)n(C)c2C)C1 (centres undefined)	1	/	-5	/	/	/
COCCCN(C(C)=O)c1nc(-c2ccc(OC)cc2)cs1	17	23*	-46	12	0	27
Oc1cccc(/C=N/NC(=S)NCCN2CCOCC2)c1O	-3	2	-26	0	-3	0
COc1ccc(Cc2nc3ccc(C(=O)N4CCCCC4CCO)cc3o2)cc1 (centres undefined)	-1	/	-16	/	/	/
Cc1ccc(C[n+]2cccc(-c3ccccc3)c2)c(C)c1	13	4	-25	77*	4	69*
N#Cc1c(-c2ccccc2)c(-c2ccccc2)nn(CC(=O)NNC(=O)Nc2ccc(Cl)c(Cl)c2)c1=O	-1	21*	6	3	20	5
Cc1nc2nc3c(c(=O)n2[nH]1)CCC3	-7	3	-31	-1	1	7
O=C(C1CCCO1)N1CCN(C(=S)Nc2ccc(F)cc2)CC1 (centres undefined)	-3	2	-15	-2	0	4
CC(C)C(c1nnnn1C(C)(C)C)N1CCC(Cc2ccccc2)CC1 (centres undefined)	-4	5	-26	1	-3	4
CCN(CC)c1nc(C#N)cc(-c2ccc(OC)cc2)n1	4	63*	-122	-3	-6	1
COc1ccc(C(C)=O)cc1COC(=O)c1ccc(N)c([N+](=O)[O-])c1	31*	2	2	-4	-3	-3
CC1CCc2sc(C(=O)OCC(=O)NCc3ccc(F)cc3)cc2C1 (centres undefined)	1	8	14	-2	119*	5
COc1ccccc1-n1c(-c2ccccc2)c[nH]c1=S	0	4	-15	-6	1	-3
COc1ccc(N(CC(=O)Nc2ccccc2C(F)(F)F)C2=NC3CS(=O)(=O)CC3S2)cc1 (centres undefined)	-4	/	0	/	/	/
CCCNc1c(NC(=O)COc2ccc(Cl)cc2)c(=O)oc2ccccc12	-9	/	-20	/	/	/
O=C(CC1(O)C(=O)N(Cc2cccc3ccccc23)c2ccccc21)c1cccnc1 (centres undefined)	12	3	-29	68*	-2	54*
COc1ccc(/C=N/NC(=O)c2cccnc2)cc1CSc1nc2ccccc2s1	21	13	-12	5	153*	8
